Source: ChEMBL document CHEMBL4680373, “Evaluation of 5-(Trifluoromethyl)-1,2,4-oxadiazole-Based Class IIa HDAC Inhibitors for Huntington's Disease” (ACS Med Chem Lett, 2021)
pIC50, pKd: −log10 of the molar value. In brackets after ≈: the same amount, converted by molar mass.

Legend:
[1] = Kinetic solubility of the compound; assay type: physicochemical; settings: read-out: Kinetic_solubility
[2] = target: Voltage-gated inwardly rectifying potassium channel KCNH2 (Homo sapiens, UniProt Q12809); experiment: Inhibition of human ERG
Sequence of Voltage-gated inwardly rectifying potassium channel KCNH2 (Q12809 whole entry): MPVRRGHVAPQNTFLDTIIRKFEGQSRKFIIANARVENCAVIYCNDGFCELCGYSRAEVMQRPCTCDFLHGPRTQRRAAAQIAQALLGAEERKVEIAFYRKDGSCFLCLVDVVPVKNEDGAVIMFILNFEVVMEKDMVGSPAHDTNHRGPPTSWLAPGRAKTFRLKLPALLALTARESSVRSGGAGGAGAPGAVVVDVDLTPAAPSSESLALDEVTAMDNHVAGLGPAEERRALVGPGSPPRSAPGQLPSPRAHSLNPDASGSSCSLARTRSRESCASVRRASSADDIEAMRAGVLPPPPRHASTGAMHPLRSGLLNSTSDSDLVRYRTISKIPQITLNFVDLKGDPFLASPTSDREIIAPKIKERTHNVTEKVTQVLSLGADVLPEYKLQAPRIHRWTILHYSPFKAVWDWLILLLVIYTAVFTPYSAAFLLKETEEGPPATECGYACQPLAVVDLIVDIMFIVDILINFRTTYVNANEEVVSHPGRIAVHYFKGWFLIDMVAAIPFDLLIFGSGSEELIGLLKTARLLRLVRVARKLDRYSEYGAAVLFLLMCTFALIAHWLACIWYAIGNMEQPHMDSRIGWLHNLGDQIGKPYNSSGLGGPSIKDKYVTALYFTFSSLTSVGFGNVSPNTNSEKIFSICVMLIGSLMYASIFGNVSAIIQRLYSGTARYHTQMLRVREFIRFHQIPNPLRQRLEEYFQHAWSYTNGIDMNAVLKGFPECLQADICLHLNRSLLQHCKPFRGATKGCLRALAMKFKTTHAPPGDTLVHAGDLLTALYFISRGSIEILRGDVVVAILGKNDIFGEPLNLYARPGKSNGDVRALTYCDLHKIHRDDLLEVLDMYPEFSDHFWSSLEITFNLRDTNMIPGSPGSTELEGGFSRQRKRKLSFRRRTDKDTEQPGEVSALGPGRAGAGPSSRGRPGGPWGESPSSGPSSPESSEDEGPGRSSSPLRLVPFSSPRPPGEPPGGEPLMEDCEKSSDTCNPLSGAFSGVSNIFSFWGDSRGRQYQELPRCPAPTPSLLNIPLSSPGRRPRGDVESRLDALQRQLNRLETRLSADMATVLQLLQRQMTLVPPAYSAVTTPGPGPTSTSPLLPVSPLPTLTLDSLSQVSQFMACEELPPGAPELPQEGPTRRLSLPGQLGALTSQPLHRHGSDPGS
In short: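 hERG affinity was measured on the IonWorks automated electrophysiology platform and reported as Kd.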

[3] = Toxicity in CBAxC57BL/6J mouse assessed as effect on shivering at 10 to 100 mg/kg, po bid for 14.5 days; assay type: organism-based; settings: in vivo, 348 h, dose 10-100 mg/kg, time 14.5 day
In short: (§1)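 R6/2 HD mice and wild-type littermates, male and female, were dosed orally b.i.d. at 10, 30 or 100 mg/kg or with vehicle for 14.5 days. Vehicle was 10% (w/v) hydroxypropyl-β-cyclodextrin in 50 mM citrate buffer. Body weight, body temperature, passive observations and active manipulation scores were recorded. Blood and brain were collected 2 h after the final dose.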

[4] = target: Sigma non-opioid intracellular receptor 1 (Homo sapiens) (UniProt Q99720); experiment: Displacement of [3H](+)-pentazocine from human sigma1 receptor at 10 uM incubated for 120 mins by radiometric scintillation counting analysis
Sequence of Sigma non-opioid intracellular receptor 1 (Homo sapiens) (Q99720 whole entry): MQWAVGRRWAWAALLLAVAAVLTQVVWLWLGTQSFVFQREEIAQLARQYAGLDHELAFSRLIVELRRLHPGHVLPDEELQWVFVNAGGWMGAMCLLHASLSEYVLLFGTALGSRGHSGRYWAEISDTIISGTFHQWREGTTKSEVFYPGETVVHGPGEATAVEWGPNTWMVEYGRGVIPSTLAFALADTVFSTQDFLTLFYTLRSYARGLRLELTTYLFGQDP
In short: (§2)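 Broad selectivity panel of binding, cellular, functional and enzymatic assays run by a contract lab. Each test was done at a single 10 μM concentration and reported as percent inhibition.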

[5] = Toxicity in CBAxC57BL/6J mouse assessed as effect on irritability at 10 to 100 mg/kg, po bid for 14.5 days; assay type: organism-based; settings: in vivo, 348 h, dose 10-100 mg/kg, time 14.5 day; in short: as §1
[6] = target: Cytochrome P450 2D6 (Homo sapiens, UniProt P10635); experiment: Inhibition of CYP2D6 in human liver microsomes using dextromethorphan as substrate incubated for 15 mins by LC-MS/MS analysis; assay type: ADME
Sequence of Cytochrome P450 2D6 (P10635 whole entry): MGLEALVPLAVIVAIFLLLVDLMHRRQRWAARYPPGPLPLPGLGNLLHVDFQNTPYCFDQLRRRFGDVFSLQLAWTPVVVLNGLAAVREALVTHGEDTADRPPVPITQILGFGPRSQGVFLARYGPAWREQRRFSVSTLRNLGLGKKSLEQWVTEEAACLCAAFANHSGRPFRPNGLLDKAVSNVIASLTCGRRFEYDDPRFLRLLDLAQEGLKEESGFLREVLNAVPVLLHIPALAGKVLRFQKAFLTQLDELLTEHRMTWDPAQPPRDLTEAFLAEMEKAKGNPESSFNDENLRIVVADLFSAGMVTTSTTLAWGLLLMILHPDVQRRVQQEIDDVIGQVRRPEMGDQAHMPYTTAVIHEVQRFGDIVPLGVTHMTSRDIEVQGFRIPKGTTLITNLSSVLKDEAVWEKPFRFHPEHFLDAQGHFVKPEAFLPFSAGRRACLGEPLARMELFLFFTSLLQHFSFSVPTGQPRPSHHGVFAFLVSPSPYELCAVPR

[7] = In vivo inhibition of Class 1 HDAC in C57BL/6J mouse brain assessed as increase in histone H3/H4 acetylation administered orally via gavage measured after 2 hrs by western blot analysis; assay type: organism-based; settings: po, dose 10-100 mg/kg
In short: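 Brain samples were taken 2 h after single oral gavage doses (10, 30, 100 mg/kg). Western blots probed H3, H4 and tubulin acetylation, each normalized to its own total-protein band. Comparison was against samples taken 5 min after a 10 mg/kg dose.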

[8] = In vivo inhibition of Class 1 HDAC in C57BL/6J mouse brain assessed as increase in H4K12 acetylation administered orally via gavage measured after 2 to 4 hrs by dot blot technique; assay type: organism-based; settings: po, dose lower 10 mg/kg, time lower 2 hrs, dose upper 100 mg/kg, time upper 4 hrs
In short: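 Mice received single oral gavage doses of 10, 30 or 100 mg/kg, and brains were sampled from 0.25 to 12 h. Brain compound levels were measured by LC-MS/MS. Dot blots read H4K12 acetylation normalized to histone H4, or pan-acetyl-lysine normalized to tubulin.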

[9] = target: T1, Histone deacetylase 8 (Homo sapiens, UniProt Q9BY41); experiment: Inhibition of HDAC8 (unknown origin) using Boc-Lys(TFA) as substrate by fluorogenic assay
T1 sequence (Q9BY41 whole entry): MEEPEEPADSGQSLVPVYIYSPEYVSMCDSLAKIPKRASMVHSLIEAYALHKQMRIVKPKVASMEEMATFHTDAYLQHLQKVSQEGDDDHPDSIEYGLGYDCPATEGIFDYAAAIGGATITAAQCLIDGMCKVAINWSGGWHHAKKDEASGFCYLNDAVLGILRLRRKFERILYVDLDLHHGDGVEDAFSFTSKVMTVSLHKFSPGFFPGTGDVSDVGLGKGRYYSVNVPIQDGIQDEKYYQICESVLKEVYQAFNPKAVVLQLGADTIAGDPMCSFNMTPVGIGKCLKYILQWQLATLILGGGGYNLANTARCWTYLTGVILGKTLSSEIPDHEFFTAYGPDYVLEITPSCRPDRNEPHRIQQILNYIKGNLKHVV
In short: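 Biochemical HDAC isoform assay with the artificial fluorogenic substrate Boc-Lys-(TFA)-AMC, which is specific to class IIa enzymes and HDAC8. IC50 taken as the geometric mean of three experiments.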

[10] = Toxicity in CBAxC57BL/6J mouse assessed as effect on flat body posture at 10 to 100 mg/kg, po bid for 14.5 days; assay type: organism-based; settings: in vivo, 348 h, dose 10-100 mg/kg, time 14.5 day; in short: as §1
[11] = target: Class 1 histone deacetylase (Homo sapiens, UniProt Q13547+O15379+Q92769+Q9BY41); experiment: Inhibition of Class 1 HDAC in human HEK293 cells using H4K12 as substrate by fluorogenic assay; assay type: cell-based
[12] = Toxicity in CBAxC57BL/6J mouse assessed as effect on head tremor at 10 to 100 mg/kg, po bid for 14.5 days; assay type: organism-based; settings: in vivo, 348 h, dose 10-100 mg/kg, time 14.5 day; in short: as §1
[13] = In vivo inhibition of Class 2B HDAC in CBAxC57BL/6J mouse brain assessed as increase in tubulin acetylation at 30 to 100 mg/kg, po bid for 14.5 days by western blot analysis; assay type: organism-based; settings: 348 h, dose 30-100 mg/kg, time 14.5 day
In short: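 R6/2 and wild-type littermate mice of both sexes were dosed orally b.i.d. for 14.5 days with 10, 30 or 100 mg/kg or vehicle (10% w/v hydroxypropyl-β-cyclodextrin in 50 mM citrate buffer). Half-brains were collected 2 h after the last dose. Dot blots measured global and H4K12 acetylation; Western blots measured H3, H4 and tubulin acetylation. Genotypes were pooled.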

[14] = Toxicity in CBAxC57BL/6J mouse assessed as effect on ataxia at 10 to 100 mg/kg, po bid for 14.5 days; assay type: organism-based; settings: in vivo, 348 h, dose 10-100 mg/kg, time 14.5 day; in short: as §1
[15] = Plasma clearance in C57BL/6J mouse at 3.3 mg/kg, iv by LC-MS/MS analysis; assay type: ADME, organism-based
In short: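 Fed male C57Bl/6 mice dosed once intravenously at 3.3 mg/kg and by oral gavage at 11.5 mg/kg. Compound levels were quantified to derive PK parameters.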

[16] = Toxicity in CBAxC57BL/6J mouse assessed as effect on touch escape at 10 to 100 mg/kg, po bid for 14.5 days; assay type: organism-based; settings: in vivo, 348 h, dose 10-100 mg/kg, time 14.5 day; in short: as §1
[17] = Toxicity in CBAxC57BL/6J mouse assessed as effect on body temperature at 10 to 100 mg/kg, po bid for 14.5 days; assay type: organism-based; settings: in vivo, 348 h, dose 10-100 mg/kg, time 14.5 day; in short: as §1
[18] = target: Muscarinic acetylcholine receptor M2 (Homo sapiens) (UniProt P08172); experiment: Displacement of [3H]AF-DX384 from human recombinant M2 receptor at 10 uM incubated for 1 hr by radiometric scintillation counting analysis; in short: as §2
Sequence of Muscarinic acetylcholine receptor M2 (Homo sapiens) (P08172 whole entry): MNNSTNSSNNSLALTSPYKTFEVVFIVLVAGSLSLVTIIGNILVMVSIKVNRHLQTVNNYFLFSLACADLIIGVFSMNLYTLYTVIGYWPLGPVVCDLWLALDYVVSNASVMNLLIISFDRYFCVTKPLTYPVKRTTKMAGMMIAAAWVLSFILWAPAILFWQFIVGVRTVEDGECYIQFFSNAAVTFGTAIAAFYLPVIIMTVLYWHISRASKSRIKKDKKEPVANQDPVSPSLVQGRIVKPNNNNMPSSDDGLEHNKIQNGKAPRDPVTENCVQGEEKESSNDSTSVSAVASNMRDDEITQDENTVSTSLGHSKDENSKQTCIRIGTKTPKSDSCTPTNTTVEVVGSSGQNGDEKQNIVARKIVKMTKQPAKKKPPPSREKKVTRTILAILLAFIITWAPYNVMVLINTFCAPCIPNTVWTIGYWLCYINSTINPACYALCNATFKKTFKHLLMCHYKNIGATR

[19] = target: Muscarinic acetylcholine receptor M3 (Homo sapiens, UniProt P20309); experiment: Displacement of [3H]4-DAMP from human recombinant M3 receptor at 10 uM incubated for 1 hr by radiometric scintillation counting analysis; in short: as §2
Sequence of Muscarinic acetylcholine receptor M3 (P20309 whole entry, looked up): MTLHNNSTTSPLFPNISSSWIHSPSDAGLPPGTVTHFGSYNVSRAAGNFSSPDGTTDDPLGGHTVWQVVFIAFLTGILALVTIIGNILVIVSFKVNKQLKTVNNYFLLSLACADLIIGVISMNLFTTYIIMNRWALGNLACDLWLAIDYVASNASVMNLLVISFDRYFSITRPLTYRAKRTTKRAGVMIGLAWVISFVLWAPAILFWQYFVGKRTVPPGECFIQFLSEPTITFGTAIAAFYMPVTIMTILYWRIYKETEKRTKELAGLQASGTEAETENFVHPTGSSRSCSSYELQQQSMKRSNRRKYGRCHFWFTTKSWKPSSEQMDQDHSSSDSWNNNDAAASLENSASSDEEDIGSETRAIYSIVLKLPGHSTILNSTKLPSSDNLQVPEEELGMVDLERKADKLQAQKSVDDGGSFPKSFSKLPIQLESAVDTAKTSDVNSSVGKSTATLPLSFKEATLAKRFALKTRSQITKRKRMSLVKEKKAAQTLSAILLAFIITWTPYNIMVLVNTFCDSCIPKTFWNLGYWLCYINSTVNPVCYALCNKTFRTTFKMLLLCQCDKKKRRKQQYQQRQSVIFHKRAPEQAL

[20] = Time during which drug concentration exceeds the IC50 for inhibition of human Class 2A HDAC in C57BL/6J mouse brain at 30 mg/kg, po administered via gavage by LC-MS/MS analysis; assay type: organism-based; settings: in vivo
In short: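 Single oral gavage doses of 10, 30 or 100 mg/kg were given to C57/BL6 mice. Brain and blood were sampled from 0.25 to 12 h and compound measured by LC-MS/MS. The time that total brain exposure stayed above the class IIa cellular IC50 was then estimated.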

[21] = Toxicity in CBAxC57BL/6J mouse assessed as effect on retropulsion at 10 to 100 mg/kg, po bid for 14.5 days; assay type: organism-based; settings: in vivo, 348 h, dose 10-100 mg/kg, time 14.5 day; in short: as §1

solubility kinetic [1]: 166 µM (≈ 63.5 µg/mL)
inhibition [4]: > 50%
pIC50 [6]: < 4.30
pIC50 [9]: 5.70
IC50 [11]: 9.9 µM
clearance [15]: 70 mL/min/kg
inhibition [18]: > 80%
inhibition [19]: > 80%
T>IC50 [20]: 8 h
SMILES: C[C@H](CN1CCC[C@@H]1C)NC(=O)c1ccc(-c2noc(C(F)(F)F)n2)cc1
pKd [2]: 5.41
Activity [3]: Non-Toxic
Activity [5]: Non-Toxic
Activity [7]: Toxic
Activity [8]: Toxic
Activity [10]: Non-Toxic
Activity [12]: Non-Toxic
Activity [13]: Toxic
Activity [14]: Non-Toxic
Activity [16]: Non-Toxic
Activity [17]: Non-Toxic
Activity [21]: Non-Toxic
